Format in all cases: functional
Experiment [1] has as its system Rattus norvegicus. The experiment can be described thus: Inhibition of Zymosan-induced rat's paw edema(ZPE) after peroral administration of 100 mg/kg dose. Particulars: route oral. In short, it runs like this: (§1)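 Male Wistar rats (about 150 g) were dosed orally with compound suspended in 5% arabic gum, 1 h before a subplantar hind-paw injection of 0.1 mL saline. The irritant was 1% zymosan for 33 or 1% λ-carrageenin for 34. Paw volume was measured by plethysmograph before dosing and at 4 h (zymosan) or 3 h (carrageenin). Swelling is relative to initial volume, as mean ± SEM. % inhibition is versus the control group's mean swelling.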

The subject of experiment [2] is Rattus norvegicus. Put plainly: Compound was tested for the inhibition of rat reversed passive Arthus pleurisy after peroral administration of 100 mg/kg dose at 2.23*10e6 no of cells with 2.28*10er cells of control. The note with it: route oral. In short, it runs like this: (§2)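 Male Wistar rats (about 250 g) were given compound orally before the antiserum. Under ether anesthesia, 0.2 mL rabbit anti-egg albumin antiserum was injected intrapleurally. After 30 min, egg albumin (15 mg/100 g body weight in 0.1 mL saline) was given iv. Rats were killed 4.5 h later and the thoracic cavity was rinsed with 5 mL saline. Exudate volume and infiltrated cell number were measured, with inhibition % versus controls as mean ± SEM.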

Experiment [3] relates to Rattus norvegicus. The experiment can be described thus: Inhibition of carrageenan-induced rat's paw edema (CPE) after peroral administration of 100 mg/kg dose. The note with it: route oral. In short, it runs like this: as §1
(Carrageenan injected into the paw causes an acute inflammation.)

Experiment [4] has as its system Rattus norvegicus. Put plainly: Compound was tested for the inhibition of rat reversed passive Arthus pleurisy after peroral administration of 100 mg/kg dose at 0.42 mL of exudate volume with 0.52 mL of control (injected intrapleurally). Particulars: route oral. In short, it runs like this:
as §2

For experiment [5], the system named is Rattus norvegicus. Put plainly: Antiinflammatory activity on Carrageenan rat's paw edema(CPE) after peroral administration of 100 mg/kg dose with control swelling of 64.2%. The note with it: route oral.
For experiment [6], the system named is Rattus norvegicus. The experiment can be described thus: Antiinflammatory activity on Zymosan-induced rat's paw edema(ZPE) after peroral administration of 100 mg/kg dose with control swelling of 72.9%. Particulars: route oral. In short, it runs like this:
(§3)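 Male Wistar rats weighing about 150 g were dosed orally with compound suspended in 5% arabic gum. 1 h later, 1% zymosan in 0.1 mL saline was injected subplantarly into the hind paw. Paw volume was measured by plethysmograph before dosing and 4 h after zymosan, with edema as the volume difference. Inhibition % was derived from mean swelling versus the control group.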

In experiment [7] the test system is Rattus norvegicus. Put plainly: Antiinflammatory activity on Zymosan-induced rat's paw edema(ZPE) after peroral administration of 3 mg/kg dose with control swelling of 55.1%. Particulars: route oral. The gist of the method:
as §3

Experiment [8] has as its system Rattus norvegicus. Put plainly: Compound was tested for the inhibition of Carrageenan rat's paw edema(CPE) after peroral administration of 3 mg/kg dose. Particulars: route oral.
In experiment [9] the test system is Rattus norvegicus. The experiment can be described thus: Compound was tested for the inhibition of arachidonic acid-induced rat's paw edema(APE) after peroral administration of 10 mg/kg dose. The note with it: route oral. In short, it runs like this: (§4)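 Test: arachidonic acid paw edema in male Wistar rats of about 150 g. Oral dosing in 5% arabic gum came 1 h before subplantar injection of 1% arachidonic acid sodium salt in 0.1 mL saline into the hind paw. Plethysmograph paw volume was read before dosing and 1 h post-irritant, and edema = volume difference. % inhibition was taken from mean swelling against controls.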

Experiment [10] concerns Rattus norvegicus. The experiment can be described thus: Antiinflammatory activity on Zymosan-induced rat's paw edema(ZPE) after peroral administration of 10 mg/kg dose with control swelling of 55.1%. Particulars: route oral. In short, it runs like this: as §3
The subject of experiment [11] is Rattus norvegicus. Put plainly: Antiinflammatory activity on Zymosan-induced rat's paw edema(ZPE) after peroral administration of 100 mg/kg dose with control swelling of 55.1%. Particulars: route oral. In short, it runs like this:
as §3

Experiment [12] concerns Rattus norvegicus. Put plainly: Antiinflammatory activity on Carrageenan rat's paw edema(CPE) after peroral administration of 3 mg/kg dose with control swelling of 75.8%. Particulars: route oral.
The test system of experiment [13] is Rattus norvegicus. Put plainly: Compound was tested for the inhibition of Zymosan-induced rat's paw edema(ZPE) after peroral administration of 30 mg/kg dose. The note with it: route oral. The gist of the method:
as §3

For experiment [14], the system named is Rattus norvegicus. The experiment can be described thus: Compound was tested for the inhibition of Zymosan-induced rat's paw edema(ZPE) after peroral administration of 3 mg/kg dose. Particulars: route oral. The gist of the method:
as §3

Experiment [15] has as its system Rattus norvegicus. Put plainly: Compound was tested for the inhibition of arachidonic acid-induced rat's paw edema(APE) after peroral administration of 10 mg/kg dose with control swelling of 51.6%. Particulars: route oral. The gist of the method: as §4
The test system of experiment [16] is Rattus norvegicus. The experiment can be described thus: Compound was tested for the inhibition of Carrageenan rat's paw edema(CPE) after peroral administration of 10 mg/kg dose. The note with it: Rattus norvegicus, po.
Experiment [17] deals with Rattus norvegicus. The experiment can be described thus: Compound was tested for the inhibition of Zymosan-induced rat's paw edema(ZPE) after peroral administration of 10 mg/kg dose. The note with it: po. In short, it runs like this: as §3
In experiment [18] the test system is Rattus norvegicus. Put plainly: Antiinflammatory activity on Carrageenan rat's paw edema(CPE) after peroral administration of 10 mg/kg dose with control swelling of 75.8%. The note with it: route oral.
Experiment [19] has as its system Rattus norvegicus. Put plainly: Antiinflammatory activity on Zymosan-induced rat's paw edema(ZPE) after peroral administration of 100 mg/kg dose with control swelling of 62.0%. The note with it: route oral. The gist of the method: as §3
Experiment [20] deals with Rattus norvegicus. The experiment can be described thus: Compound was tested for the inhibition of rat reversed passive Arthus pleurisy after peroral administration of 100 mg/kg dose at 3.37*10e6 no of cells with 3.62*10e6 cells of control. Particulars: route oral. The gist of the method: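 Male Wistar rats (about 250 g) under ether received 0.2 mL rabbit anti-egg-albumin antiserum intrapleurally. Thirty min later they got 15 mg EA/100 g body weight in 0.1 mL saline iv. Compounds were given orally beforehand. Rats were killed 4.5 h after induction and the thoracic cavity rinsed with 5 mL saline. Exudate volume and infiltrated cell count were read as mean ± SE. % inhibition is versus control.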

Experiment [21] deals with Rattus norvegicus. Put plainly: Antiinflammatory activity on Carrageenan rat's paw edema(CPE) after peroral administration of 100 mg/kg dose with control swelling of 68.1%. The note with it: route oral.
The test system of experiment [22] is Rattus norvegicus. Put plainly: Compound was tested for the inhibition of rat reversed passive Arthus pleurisy after peroral administration of 100 mg/kg dose at 0.61 mL of exudate volume with 0.54 mL of control (injected intrapleurally). The note with it: route oral. The gist of the method: as §2
Experiment [23] has as its system Rattus norvegicus. The experiment can be described thus: Compound was tested for the inhibition of rat reversed passive Arthus pleurisy after peroral administration of 100 mg/kg dose at 1.19*10e6 no of cells with 7.4*10e6 cells of control. Particulars: route oral. The gist of the method: as §2
The subject of experiment [24] is Rattus norvegicus. Put plainly: Compound was tested for the inhibition of rat reversed passive Arthus pleurisy after peroral administration of 100 mg/kg dose at 0.28 mL of exudate volume with 0.82 mL of control (injected intrapleurally). Particulars: route oral. In short, it runs like this:
as §2

Experiment [25] relates to Rattus norvegicus. Put plainly: Antiinflammatory activity on Carrageenan rat's paw edema(CPE) after peroral administration of 100 mg/kg dose with control swelling of 71.9%. The note with it: route oral.
In experiment [26] the test system is Rattus norvegicus. The experiment can be described thus: Compound was tested for the inhibition of rat reversed passive Arthus pleurisy after peroral administration of 100 mg/kg dose at 0.66 mL of exudate volume with 0.79 mL of control (injected intrapleurally). Particulars: route oral. The gist of the method: as §2
Experiment [27] relates to Rattus norvegicus. Put plainly: Antiinflammatory activity on Zymosan-induced rat's paw edema(ZPE) after peroral administration of 100 mg/kg dose with control swelling of 85.5%. The note with it: route oral. The gist of the method: as §3
Experiment [28] relates to Rattus norvegicus. Put plainly: Compound was tested for the inhibition of rat reversed passive Arthus pleurisy after peroral administration of 100 mg/kg dose at 3.36*10e6 no of cells with 3.86*10e6 cells of control. The note with it: route oral. In short, it runs like this:
as §2

The subject of experiment [29] is Rattus norvegicus. Put plainly: Antiinflammatory activity on Carrageenan rat's paw edema(CPE) after peroral administration of 100 mg/kg dose with control swelling of 90.0%. Particulars: route oral.

One may read the inhibition in vivo as the drop in the measured response relative to a control, in per cent. Take `CNC(=O)c1c(O)c2cccnc2n(-c2ccccc2)c1=O`: the inhibition in vivo at 100 mg/kg in the experiment with Rattus norvegicus [1] came out at 9.6%; in the experiment on Rattus norvegicus [2], 3.2%; in the experiment with Rattus norvegicus [3], 21%; with Rattus norvegicus [4], 22.3%. For the same compound, the values for the Swelling in the experiment with Rattus norvegicus [5] and in the experiment on Rattus norvegicus [6] were 50.7% and 65.9%, respectively.
Regarding `CN1C(C(=O)Nc2ccccn2)=C(O)c2ccccc2S1(=O)=O` [PIROXICAM], the Swelling is 53.9% in the experiment on Rattus norvegicus [7]; 61.7% in the experiment with Rattus norvegicus [10]; 50.3% in the experiment with Rattus norvegicus [11]; 34.4% in the experiment on Rattus norvegicus [12]; 42.7% in the experiment with Rattus norvegicus [15]; 25.8% in the experiment with Rattus norvegicus [18]. Moreover, the results for the inhibition in vivo at 3 mg/kg in the experiment on Rattus norvegicus [8] and in the experiment on Rattus norvegicus [14] were 54.6% and 2.2%, respectively. Besides, the inhibition in vivo at 10 mg/kg was found to be 17.2% in the experiment on Rattus norvegicus [9], 66% in the experiment with Rattus norvegicus [16] and 9.4% in the experiment with Rattus norvegicus [17]. For the same compound, the inhibition in vivo at 30 mg/kg in the experiment with Rattus norvegicus [13] stood at 8.7%.
For the compound `O=C(NCc1ccccc1)c1c(O)c2cccnc2n(-c2ccccc2)c1=O`, the inhibition in vivo at 100 mg/kg is 1.6% in the experiment with Rattus norvegicus [1], 9.6% with Rattus norvegicus [20], 11.3% with Rattus norvegicus [3] and -14.3% in the experiment on Rattus norvegicus [22]. Further, the Swelling in the experiment with Rattus norvegicus [19] came out at 60.3%; in the experiment with Rattus norvegicus [21], 60.4%.
Regarding `Cc1cnccc1NC(=O)c1c(O)c2cccnc2n(-c2ccccc2)c1=O`, the inhibition in vivo at 100 mg/kg in the experiment with Rattus norvegicus [1] was 26.9%; in the experiment with Rattus norvegicus [23], 83.9%; in the experiment with Rattus norvegicus [3], 8.8%; with Rattus norvegicus [24] it was 65.9%. Besides, the Swelling in the experiment on Rattus norvegicus [6] was 53.3%; in the experiment with Rattus norvegicus [25], 64.6%.
Turning to `O=C(Nc1cccc([N+](=O)[O-])c1)c1c(O)c2cccnc2n(-c2ccccc2)c1=O`, the inhibition in vivo at 100 mg/kg in the experiment with Rattus norvegicus [1] is 5.7%; in the experiment on Rattus norvegicus [26], 19.1%; with Rattus norvegicus [3], 7.4%; in the experiment on Rattus norvegicus [28], 15.4%. The values for the Swelling with Rattus norvegicus [27] and in the experiment on Rattus norvegicus [29] were 80.6% and 83.6%, respectively.
